Substitutions are numbered along the chain they refer to.
What was measured:
Conditions in all cases: stereoisomer not certain
O52J3 T77A V128I Q141L = system: O52J3 T77A V128I Q141L
Method in brief: (§1)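 Whether a receptor–molecule pair is responsive (active) rests on the original authors' judgment that its measured signal was statistically different from baseline. Pairs without that judgment are non-responsive (inactive). Sources used varied assay methods, commonly transient luciferase assays in mammalian cell lines.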

O52K1 A119T A149T = system: T1, O52K1 A119T A149T
T1 sequence (whole entry): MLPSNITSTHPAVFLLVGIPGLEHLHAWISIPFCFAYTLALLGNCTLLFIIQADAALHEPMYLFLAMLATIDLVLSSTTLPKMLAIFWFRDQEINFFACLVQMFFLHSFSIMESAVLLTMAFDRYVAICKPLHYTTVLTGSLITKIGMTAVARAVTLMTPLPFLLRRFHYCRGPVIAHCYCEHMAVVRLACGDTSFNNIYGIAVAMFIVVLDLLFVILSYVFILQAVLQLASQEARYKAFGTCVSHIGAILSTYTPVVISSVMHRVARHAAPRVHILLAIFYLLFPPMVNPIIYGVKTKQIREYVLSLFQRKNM
Method in brief: as §1

O52K1 Q52R = system: T2, O52K1 Q52R
T2 sequence (whole entry): T1 sequence (whole entry) with Q52R, T119A, T149A
Method in brief: as §1

O52L1 = system: T3, O52L1
T3 sequence (whole entry): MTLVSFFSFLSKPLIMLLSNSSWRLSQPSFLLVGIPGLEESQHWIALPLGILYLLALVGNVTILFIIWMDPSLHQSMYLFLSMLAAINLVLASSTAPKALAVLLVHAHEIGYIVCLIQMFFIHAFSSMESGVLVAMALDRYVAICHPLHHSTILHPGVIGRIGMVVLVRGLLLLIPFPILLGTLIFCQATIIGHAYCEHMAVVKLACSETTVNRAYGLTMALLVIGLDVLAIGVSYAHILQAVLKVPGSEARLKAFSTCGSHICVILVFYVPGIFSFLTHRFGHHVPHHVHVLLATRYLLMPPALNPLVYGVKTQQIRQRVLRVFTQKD
Method in brief: as §1

O52M1 S305R = system: T4, O52M1 S305R
T4 sequence (whole entry): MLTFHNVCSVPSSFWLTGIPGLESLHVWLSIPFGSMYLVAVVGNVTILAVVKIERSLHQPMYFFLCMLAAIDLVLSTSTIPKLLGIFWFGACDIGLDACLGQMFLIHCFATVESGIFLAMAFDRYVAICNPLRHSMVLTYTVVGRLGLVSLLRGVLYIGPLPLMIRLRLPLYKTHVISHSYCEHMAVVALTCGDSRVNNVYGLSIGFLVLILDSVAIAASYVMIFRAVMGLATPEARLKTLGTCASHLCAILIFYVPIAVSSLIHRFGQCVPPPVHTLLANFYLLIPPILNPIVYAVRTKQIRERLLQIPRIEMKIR
Method in brief: as §1

O52N1 R167C F247I = system: T5, O52N1 R167C F247I
T5 sequence (whole entry): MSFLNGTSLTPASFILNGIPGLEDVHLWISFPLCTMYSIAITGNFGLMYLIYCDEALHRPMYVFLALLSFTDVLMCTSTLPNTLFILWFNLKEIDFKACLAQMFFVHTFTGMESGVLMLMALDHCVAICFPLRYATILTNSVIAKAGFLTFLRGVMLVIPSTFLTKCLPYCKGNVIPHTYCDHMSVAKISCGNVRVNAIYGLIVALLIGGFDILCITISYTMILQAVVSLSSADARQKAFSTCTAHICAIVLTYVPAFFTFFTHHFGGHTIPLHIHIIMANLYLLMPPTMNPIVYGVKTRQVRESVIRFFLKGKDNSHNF
Method in brief: as §1

O52N2 S249A H264R = system: T6, O52N2 S249A H264R
T6 sequence (whole entry): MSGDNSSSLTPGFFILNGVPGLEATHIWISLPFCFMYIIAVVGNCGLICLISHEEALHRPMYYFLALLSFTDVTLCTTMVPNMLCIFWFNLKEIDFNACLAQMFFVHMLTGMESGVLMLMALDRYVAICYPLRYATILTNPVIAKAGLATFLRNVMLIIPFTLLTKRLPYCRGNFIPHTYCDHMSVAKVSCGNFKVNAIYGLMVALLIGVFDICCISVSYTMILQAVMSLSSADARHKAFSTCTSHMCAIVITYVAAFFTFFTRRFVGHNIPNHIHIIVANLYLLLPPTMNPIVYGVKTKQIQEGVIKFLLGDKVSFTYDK
Method in brief: as §1

O52W1 H239R L254Q = system: T7, O52W1 H239R L254Q
T7 sequence (whole entry): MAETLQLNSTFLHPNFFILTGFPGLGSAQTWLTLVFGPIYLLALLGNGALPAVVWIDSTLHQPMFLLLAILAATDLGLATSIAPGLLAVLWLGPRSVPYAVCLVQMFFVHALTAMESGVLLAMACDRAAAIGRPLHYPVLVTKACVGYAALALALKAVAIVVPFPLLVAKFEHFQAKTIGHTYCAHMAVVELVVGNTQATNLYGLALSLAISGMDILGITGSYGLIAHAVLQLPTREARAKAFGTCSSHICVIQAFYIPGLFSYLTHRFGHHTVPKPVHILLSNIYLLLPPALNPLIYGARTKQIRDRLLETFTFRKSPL
Method in brief: as §1

O56A3 = system: T8, O56A3
T8 sequence (whole entry): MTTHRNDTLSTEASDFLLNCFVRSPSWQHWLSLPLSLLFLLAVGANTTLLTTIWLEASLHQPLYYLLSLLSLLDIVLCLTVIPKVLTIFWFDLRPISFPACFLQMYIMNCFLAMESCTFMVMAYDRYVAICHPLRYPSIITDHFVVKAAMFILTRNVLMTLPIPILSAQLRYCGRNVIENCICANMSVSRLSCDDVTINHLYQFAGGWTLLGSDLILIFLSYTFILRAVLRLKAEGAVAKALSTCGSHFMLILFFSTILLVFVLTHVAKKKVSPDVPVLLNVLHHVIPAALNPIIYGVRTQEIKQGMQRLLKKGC
Method in brief: as §1

O56A4 I247A = system: T9, O56A4 I247A
T9 sequence (whole entry): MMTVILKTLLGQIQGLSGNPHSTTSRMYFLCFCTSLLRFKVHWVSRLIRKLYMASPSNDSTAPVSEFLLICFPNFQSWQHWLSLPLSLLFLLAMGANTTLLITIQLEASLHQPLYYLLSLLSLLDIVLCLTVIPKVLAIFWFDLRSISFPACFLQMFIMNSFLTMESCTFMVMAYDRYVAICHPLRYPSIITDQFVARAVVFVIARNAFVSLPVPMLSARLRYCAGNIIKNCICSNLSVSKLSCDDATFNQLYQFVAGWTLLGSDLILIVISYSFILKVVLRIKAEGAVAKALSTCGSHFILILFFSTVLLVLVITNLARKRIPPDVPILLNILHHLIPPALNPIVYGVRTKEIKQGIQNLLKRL
Method in brief: as §1

Measured: odorant receptor agonist call;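 further: active if original authors judged signal statistically different from baseline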

CCC1OC(C)=C(O)C1=O (centres undefined)
inactive: O52J3 T77A V128I Q141L | O52K1 A119T A149T | O52K1 Q52R | O52L1 | O52M1 S305R | O52N1 R167C F247I | O52N2 S249A H264R | O52W1 H239R L254Q | O56A3 | O56A4 I247A

CCCC(S)CCOC(C)=O (centres undefined)
inactive: O52J3 T77A V128I Q141L | O52K1 A119T A149T | O52K1 Q52R | O52L1 | O52M1 S305R | O52N1 R167C F247I | O52N2 S249A H264R | O52W1 H239R L254Q | O56A3 | O56A4 I247A

CCC1OC(=O)C(O)=C1C (centres undefined)
inactive: O52J3 T77A V128I Q141L | O52K1 A119T A149T | O52K1 Q52R | O52L1 | O52M1 S305R | O52N1 R167C F247I | O52N2 S249A H264R | O52W1 H239R L254Q | O56A3 | O56A4 I247A

Cc1cnc(C)c(C)n1
inactive: O52J3 T77A V128I Q141L | O52K1 A119T A149T | O52K1 Q52R | O52L1 | O52M1 S305R | O52N1 R167C F247I | O52N2 S249A H264R | O52W1 H239R L254Q | O56A3 | O56A4 I247A

CC1=NC(C)C(C)S1 (centres undefined)
inactive: O52J3 T77A V128I Q141L | O52K1 A119T A149T | O52K1 Q52R | O52L1 | O52M1 S305R | O52N1 R167C F247I | O52N2 S249A H264R | O52W1 H239R L254Q | O56A3 | O56A4 I247A

CCCCCCC=CCCC=O
inactive: O52J3 T77A V128I Q141L | O52K1 A119T A149T | O52K1 Q52R | O52M1 S305R | O52N1 R167C F247I | O52N2 S249A H264R | O52W1 H239R L254Q | O56A3 | O56A4 I247A

CC1=C(O)C(=O)OC1C (centres undefined)
inactive: O52J3 T77A V128I Q141L | O52K1 A119T A149T | O52K1 Q52R | O52L1 | O52M1 S305R | O52N1 R167C F247I | O52N2 S249A H264R | O52W1 H239R L254Q | O56A3 | O56A4 I247A

CC1=C(O)C(=O)C(C)O1 (centres undefined)
inactive: O52J3 T77A V128I Q141L | O52K1 A119T A149T | O52K1 Q52R | O52L1 | O52M1 S305R | O52N1 R167C F247I | O52N2 S249A H264R | O52W1 H239R L254Q | O56A3 | O56A4 I247A
